From ChEMBL document CHEMBL1129078, “3-(2-Benzofuranyl)quinuclidin-2-ene derivatives: novel muscarinic antagonists” (J Med Chem, 1996) come the findings set out here.

As a reminder, the Ki is a measure of affinity in units of concentration, obtained from inhibition or displacement.

For one test, the species on record is Cavia porcellus. The test is described as follows: Antimuscarinic potency using isolated guinea pig urinary bladder. Format: functional. An outline of the steps: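 Male guinea pigs (~300 g) killed and exsanguinated; urinary bladder smooth muscle strips mounted in 37 °C Krebs-Henseleit baths (pH 7.4, carbogen), ~5 mN resting tension, isometric tension recorded. A control cumulative carbachol curve was run, then washout, ≥15 min rest, and 60 min with a fixed antagonist concentration before a second curve. Dose ratio from graphical EC50s; KB = [A]/(r − 1).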

Test [1] deals with Muscarinic acetylcholine receptor. The test is described as follows: Receptor binding affinity (Ki) for Muscarinic acetylcholine receptor (urinary bladder) was determined by competition radioligand -[3H]- QNB binding assay. Format: protein assay, Cavia porcellus. An outline of the steps: (§1)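 Guinea pig urinary bladder dissected in PMSF-containing Krebs-Henseleit pH 7.4 and Polytron-homogenized in ice-cold 50 mM phosphate buffer pH 7.4 with 1 mM PMSF (≤0.3 mg/mL protein). Competition against 2 nM (−)-[3H]QNB; triplicates at 25 °C for 60 min; 10 µM atropine defines nonspecific binding. Pellets from centrifugation were scintillation counted. IC50 taken graphically, Ki by the Jacobs method; means ± SEM, 2–3 experiments.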

Test [2] has the same target. The test is described as follows: Receptor binding affinity (Ki) against Muscarinic acetylcholine receptor (cerebral cortex) was determined by competition radioligand -[3H]- QNB binding assay. It is filed as tissue-based, Cavia porcellus. A digest of the protocol: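 Guinea pig cerebral cortex homogenized (Potter-Elvehjem) in ice-cold 50 mM Na/K phosphate buffer pH 7.4 with 1 mM PMSF, ≤0.3 mg/mL protein. Competition with (−)-[3H]QNB (2 nM final), triplicates incubated at 25 °C for 80 min, nonspecific binding with 10 µM atropine. Ended by centrifugation; pellets counted by scintillation.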

For test [3] the target is unchanged. The test is described as follows: Receptor binding affinity (Ki) for Muscarinic acetylcholine receptor (heart)was determined by competition radioligand -[3H]- QNB binding assay. Format: protein assay, Cavia porcellus. An outline of the steps:
(§2)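 Guinea pig hearts dissected in Krebs-Henseleit pH 7.4 with 1 mM PMSF, Polytron-homogenized in ice-cold 50 mM phosphate/PMSF buffer pH 7.4, ≤0.3 mg/mL protein. Competition against 2 nM (−)-[3H]QNB, triplicates at 25 °C for 80 min, 10 µM atropine nonspecific. Centrifugation, scintillation counting of pellets. Graphical IC50 to Ki by the Jacobs method; means ± SEM, 2–3 experiments.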

The target is the same in test [4]. The test is described as follows: Receptor binding affinity (Ki) for Muscarinic acetylcholine receptor (parotid glands) was determined by competition radioligand -[3H]- QNB binding assay. It is filed as protein assay, Cavia porcellus. A digest of the protocol:
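Guinea pig parotid glands dissected in Krebs-Henseleit pH 7.4 with 1 mM PMSF, Polytron-homogenized in ice-cold 50 mM phosphate/PMSF pH 7.4, ≤0.3 mg/mL protein. Displacement of 2 nM (−)-[3H]QNB, triplicates at 25 °C for 210 min, 10 µM atropine for nonspecific binding. Centrifugation, then pellet scintillation counting.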

The target is the same in test [5]. The test is described as follows: Receptor binding affinity against Muscarinic acetylcholine receptor from guinea pig cerebral cortex was determined using [3H]- QNB as radioligand. It is filed as tissue-based, Cavia porcellus. A digest of the protocol: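 Guinea pig cerebral cortex homogenized (Potter-Elvehjem) in ice-cold 50 mM Na/K phosphate buffer pH 7.4 with 1 mM PMSF, ≤0.3 mg/mL protein. Competition with (−)-[3H]QNB (2 nM final), triplicates incubated at 25 °C for 80 min, nonspecific binding with 10 µM atropine. Ended by centrifugation; pellets counted by scintillation. IC50 read graphically, converted to Ki by the Jacobs method; means ± SEM of 2–3 experiments.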

Test [6] shares this target. The test is described as follows: Receptor binding affinity against Muscarinic acetylcholine receptor from guinea pig heart was determined using [3H]- QNB as radioligand. Format: protein assay, Cavia porcellus. An outline of the steps:
as §2

The target is the same in test [7]. Put plainly: Receptor binding affinity against Muscarinic acetylcholine receptor from guinea pig parotid gland was determined using [3H]- QNB as radioligand. Format: protein assay, Cavia porcellus. An outline of the steps: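 Guinea pig parotid glands dissected in Krebs-Henseleit pH 7.4 with 1 mM PMSF, Polytron-homogenized in ice-cold 50 mM phosphate/PMSF pH 7.4, ≤0.3 mg/mL protein. Displacement of 2 nM (−)-[3H]QNB, triplicates at 25 °C for 210 min, 10 µM atropine for nonspecific binding. Centrifugation, then pellet scintillation counting. Ki from graphical IC50 via the Jacobs correction; means ± SEM of 2–3 experiments.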

The target is the same in test [8]. The test is described as follows: Receptor binding affinity against Muscarinic acetylcholine receptor from guinea pig urinary bladder was determined using [3H]- QNB as radioligand. It is filed as protein assay, Cavia porcellus. An outline of the steps: as §1

As to `C1=C(c2oc3ccccc3c2-c2ccccc2)C2CCN1CC2`, the Kb in the test listed under Cavia porcellus turned out to be 148 nM. Moreover, the inhibition constant (Ki) is given as 107 nM in [1], 20 nM in test [2], 72 nM in [3] and 56 nM in test [4].

`C1=C(c2cc3cc(-c4ccccc4)ccc3o2)C2CCN1CC2`: the Ki was 332 nM in test [1], 289 nM in test [2], 376 nM in test [3] and 410 nM in [4].

Turning to `O=Cc1cc(I)cc2cc(C3=CN4CCC3CC4)oc12`, the Ki is listed as 600 nM in test [1], 358 nM in [2], 314 nM in test [3] and 2300 nM in test [4].

In [5], `N#Cc1cc(I)c2oc(C3=CN4CCC3CC4)cc2c1` displayed an inhibitory constant (Ki) of 440 nM.

In turn, `COc1cc(CO)cc2cc(C3=CN4CCC3CC4)oc12` showed a Kb in the test listed under Cavia porcellus of 10000 nM. The Ki in [5] stood at 3665 nM; in test [6], 5400 nM; in [7], 20000 nM; in test [8] it was 9400 nM.

As for `Nc1ccc2oc(C3=CN4CCC3CC4)cc2c1`, the Ki in test [5] is 212 nM; in [6], 837 nM; in test [7], 683 nM.

Turning to `OCc1ccc2oc(C3=CN4CCC3CC4)cc2c1`, in the test filed under Cavia porcellus, the Kb came to 13400 nM. Besides, the Ki in test [5] was 1400 nM; in test [6] it was 1840 nM; in [7], 10700 nM; in test [8], 2900 nM.

Turning to `O=[N+]([O-])c1cc(I)c2oc(C3=CN4CCC3CC4)cc2c1`, the Ki in [5] is reported as above 150 nM; in test [6], 1900 nM; in test [7], above 1000 nM; in test [8], 1600 nM.

In the case of `C1=C(c2cc3ncccc3o2)C2CCN1CC2`, the Ki came out at 21 nM in test [5], 61 nM in test [6], 110 nM in [7] and 83 nM in test [8].

For the compound `Fc1ccc2oc(C3=CN4CCC3CC4)cc2c1`, the Ki in test [5] worked out at 6.3 nM; in [6], 34 nM; in test [7] it was 30 nM; in test [8], 37 nM.

Turning to `O=Cc1ccc2oc(C3=CN4CCC3CC4)cc2c1`, the inhibition constant (Ki) stood at 1300 nM in [1], 364 nM in [2], 920 nM in [3] and 1571 nM in test [4].

In the case of `Cc1cccc2cc(C3=CN4CCC3CC4)oc12`, the Ki in test [2] is 25 nM; in test [3] it was 76 nM; in test [4], 76 nM.

On to `Brc1ccc2oc(C3=CN4CCC3CC4)cc2c1`, for which, in the test filed under Cavia porcellus, the Kb is 178 nM. The inhibitory constant (Ki) was 156 nM in test [1], 39 nM in [2], 86 nM in [3] and 109 nM in [4].

For the compound `O=[N+]([O-])c1ccc2oc(C3=CN4CCC3CC4)cc2c1`, the Ki worked out at 139 nM in test [5], 460 nM in test [6] and 515 nM in [7].

As for `C1=C(c2cc3cccc(-c4ccccc4)c3o2)C2CCN1CC2`, the inhibitory constant (Ki) worked out at 330 nM in test [1], 135 nM in [2], 260 nM in test [3] and 410 nM in [4].

For `O=Cc1cc(I)c2oc(C3=CN4CCC3CC4)cc2c1`, the inhibitory constant (Ki) came out at 1000 nM in test [1], 221 nM in test [2], 517 nM in test [3] and 1300 nM in test [4].

Consider `Brc1cccc2cc(C3=CN4CCC3CC4)oc12`, for which the Kb in the test filed under Cavia porcellus worked out at 123 nM. Also, the Ki is 97 nM in [1], 15 nM in [2], 44 nM in [3] and 216 nM in [4].

Regarding `COc1cc(C=O)cc2cc(C3=CN4CCC3CC4)oc12`, the inhibitory constant (Ki) is given as 3900 nM in [1], 1170 nM in test [2], 2040 nM in test [3] and 7600 nM in test [4].

On to `Brc1c(C2=CN3CCC2CC3)oc2ccccc12`, for which the Ki in [1] turned out to be 116 nM; in test [2] it was 40 nM; in test [3], 106 nM; in [4], 161 nM.

For `OCc1cccc2cc(C3=CN4CCC3CC4)oc12`, the Ki stood at 330 nM in [5], 1360 nM in [6], 1024 nM in [7] and 2000 nM in [8].

With `OCc1cc(I)cc2cc(C3=CN4CCC3CC4)oc12`, the Ki in [5] is given as 480 nM; in [6], 1100 nM; in [7], 2700 nM; in [8], 2460 nM.

On to `OCc1cc(I)c2oc(C3=CN4CCC3CC4)cc2c1`, for which the inhibition constant (Ki) came out at 197 nM in [5], 462 nM in [6], 970 nM in test [7] and 802 nM in [8].

Turning to `Cc1c(C2=CN3CCC2CC3)oc2ccccc12`, the inhibitory constant (Ki) in test [2] worked out at 25.3 nM; in test [3], 77.8 nM; in test [4], 204 nM.

`O=Cc1cccc2cc(C3=CN4CCC3CC4)oc12`: the Ki in [1] was 1700 nM; in [2] it was 648 nM; in test [3], 1612 nM; in test [4], 3023 nM.

`Cc1ccc2oc(C3=CN4CCC3CC4)cc2c1`: the Ki is 364 nM in [1], 116 nM in test [2], 238 nM in test [3] and 295 nM in test [4].

In the case of `N#Cc1ccc2oc(C3=CN4CCC3CC4)cc2c1`, the Ki is 60 nM in test [2], 160 nM in [3] and 236 nM in test [4].
